For data set [1], the target named is T1, Mast/stem cell growth factor receptor Kit (Homo sapiens, UniProt P10721). Nature of the data set: Inhibition of recombinant C-terminal polyhistidine-tagged human c-KIT expressed in mammalian expression system using Tyr 06 peptide as substrate measured after 1hr by FRET based Z'Lyte assay.
The target in data set [2] is Tyrosine-protein kinase Blk (Homo sapiens, UniProt P51451). The experiment in a line: Inhibition of full length recombinant His-tagged human BLK cytoplasmic domain expressed in baculovirus expression system measured after 1 hr by FRET based Z'Lyte assay. The essentials:
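Z'-LYTE FRET biochemical kinase assay run by Invitrogen on selected kinases identified from binding profiling; IC50 from dose-response.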

Data set [3] has as its system Mast/stem cell growth factor receptor Kit (Homo sapiens), P10721 [V559D,V654A]. The experiment in a line: Inhibition of Tel-fused c-KIT V559D/V654A double mutant (unknown origin) expressed in BAF3 cells assessed as growth inhibition measured after 72 hrs by CellTiter-Glo or CCK8 assay. It is filed as cell-based. The procedure, abridged: (§1)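 BaF3 lines were made by retroviral transduction with kinase-fusion MSCV vectors packaged in HEK293T cells. Cells were selected with puromycin for 48 h, then selected again without IL-3 so growth depends on the introduced kinase. […] They were seeded at 1 to 2.5×10^4 cells/mL with compound dilutions and incubated 72 h. Viability was read by CellTiter-Glo luminescence or CCK-8 absorbance (450/655 nm), normalized to DMSO control; GI50 was curve-fitted from triplicate tests.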

The subject of data set [4] is Mast/stem cell growth factor receptor Kit (Homo sapiens), P10721 [V559D,T670I]. The experiment in a line: Inhibition of Tel-fused c-KIT T670I/V559D double mutant (unknown origin) expressed in BAF3 cells assessed as growth inhibition measured after 72 hrs by CellTiter-Glo or CCK8 assay. Format: cell-based. The procedure, abridged: as §1
Data set [5] concerns the target T2, BCR/ABL p210 fusion protein (Homo sapiens, UniProt A1Z199). Nature of the data set: Inhibition of BCR/ABL p210 fusion protein autophosphorylation at Y245 in human K562 cells measured after 2 hrs by immunoblotting. It is filed as cell-based. The procedure, abridged: (§2)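 After an ice-cold PBS wash, cells were lysed in RIPA buffer (50 mM Tris pH 8.0) with protease and phosphatase inhibitors, and protein was quantified by BCA. Lysates were run on SDS-PAGE, transferred to PVDF and blocked in 5% milk/TBST. Phospho- and total proteins were probed by immunoblot with ECL detection; β-actin served as loading control.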
Target sequence in this assay (A1Z199 whole entry, the tested form may be a part): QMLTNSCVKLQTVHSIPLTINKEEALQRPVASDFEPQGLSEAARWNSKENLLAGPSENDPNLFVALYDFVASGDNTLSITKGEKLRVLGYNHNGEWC

In data set [6] the target is T2, BCR/ABL p210 fusion protein. The experiment in a line: Inhibition of BCR/ABL p210 fusion protein mediated signaling pathways assessed as reduction in CrkL phosphorylation at Y207 in human K562 cells at 0.01 to 3 uM measured after 2 hrs by immunoblotting. Format: cell-based. The essentials: as §2
Target sequence in this assay (A1Z199 1-97): as the sequence (A1Z199 whole entry, the tested form may be a part) above
The target is the same in data set [7]. Nature of the data set: Inhibition of BCR/ABL p210 fusion protein autophosphorylation at Y245 in human KU812 cells at 0.01 to 3 uM measured after 2 hrs by immunoblotting. It is filed as cell-based. The procedure, abridged:
as §2
Target sequence in this assay (A1Z199 1-97): as the sequence (A1Z199 whole entry, the tested form may be a part) above

Data set [8] shares this target. The experiment in a line: Inhibition of BCR/ABL p210 fusion protein mediated signaling pathways assessed as reduction in CrkL phosphorylation at Y207 in human KU812 cells at 0.01 to 3 uM measured after 2 hrs by immunoblotting. Format: cell-based. The essentials:
as §2
Target sequence in this assay (A1Z199 1-97): as the sequence (A1Z199 whole entry, the tested form may be a part) above

Data set [9] has the same target. The experiment in a line: Inhibition of BCR/ABL p210 fusion protein mediated signaling pathways assessed as reduction in ERK phosphorylation at T202/Y204 in human MEG01 cells at 0.01 to 3 uM measured after 2 hrs by immunoblotting. The note with it: MEG-01. It is filed as cell-based. The procedure, abridged: as §2
Target sequence in this assay (A1Z199 1-97): as the sequence (A1Z199 whole entry, the tested form may be a part) above
Data set [10] deals with T1, Mast/stem cell growth factor receptor Kit. Nature of the data set: Inhibition of c-KIT autophosphorylation at Y703 in human GIST882 cells at 0.01 to 3 uM measured after 2 hrs by immunoblotting. It is filed as cell-based. The essentials:
as §2

Data set [11] shares this target. The experiment in a line: Inhibition of c-KIT mediated signaling pathways assessed as reduction in S6K phosphorylation at T389 in human GIST882 cells at 0.03 to 10 uM measured after 2 hrs by immunoblotting. It is filed as cell-based. The procedure, abridged: as §2
Data set [12] in a line: Cell cycle arrest in human GIST882 cells assessed as accumulation at G0/G1 phase at 0.3 uM after 48 hrs by propidium iodide/RNase staining based flow cytometry. Format: functional. The procedure, abridged:
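Cells were exposed to serially diluted compound, then fixed in cold 70% ethanol overnight at -20 °C. They were stained with PI/RNase buffer for DNA-content cell-cycle analysis.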

Data set [13] relates to K562. Nature of the data set: Induction of apoptosis in human K562 cells assessed as cleavage of PARP at 0.1 to 3 uM by Western blot analysis. It is filed as functional, cell-based. The procedure, abridged: (§3)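 Cells were treated with DMSO or serially diluted compound for the indicated periods. They were washed in ice-cold PBS and lysed in RIPA buffer with protease/phosphatase inhibitors, and protein was quantified by BCA. Lysates were resolved by SDS-PAGE, transferred to PVDF and blocked in 5% milk/TBST. Blots were probed for PARP and caspase-3, with β-actin as loading control, and detected by ECL.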

The subject of data set [14] is KU812 cell line. The experiment in a line: Induction of apoptosis in human KU812 cells assessed as increase in cleaved caspase-3 level at 0.1 to 3 uM by Western blot analysis. It is filed as functional, cell-based. The essentials:
as §3

Data set [15] relates to GISTT1. Nature of the data set: Induction of apoptosis in human GISTT1 cells assessed as increase in cleaved caspase-3 level at 0.1 to 3 uM by Western blot analysis. Format: functional, cell-based. The procedure, abridged: as §3
Data set [16] has as its system GIST882. The experiment in a line: Induction of apoptosis in human GIST882 cells assessed as increase in cleaved caspase-3 level at 0.1 to 3 uM by Western blot analysis. Format: functional, cell-based. The essentials: as §3
Data set [17] in a line: AUC (0 to infinity) in Sprague-Dawley rat at 1 mg/kg, iv. As to conditions: in vivo. It is filed as ADME, organism-based. Details: dose 1 mg/kg, route intravenous, time infinity. The essentials: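 Male Sprague-Dawley rats aged six to eight weeks were fasted overnight and then dosed iv or orally. Blood (~0.2 mL) was drawn from the jugular vein into heparin and kept on ice. Sampling was at 1 min to 8 h for iv and 5 min to 24 h for oral. Plasma was separated by centrifugation at 2-8 °C and stored at -80 °C until analysis.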

The test system of data set [18] is K562. The experiment in a line: Anticancer activity against human K562 cells xenografted in nu/nu mouse assessed as reduction in tumor progression administered daily via oral gavage measured 28 days post compound treatment. Format: functional, cell-based. The procedure, abridged:
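Female nu/nu mice received ten million K562 cells subcutaneously in the right flank, in PBS mixed 1:1 with Matrigel. Daily oral gavage began at 200-400 mm³ tumor size, with 4 or 5 mice per group. Dosing was 25, 50 or 100 mg/kg/d or vehicle (0.5% methylcellulose/0.4% Tween80) for 28 days. Body weight and tumor size were normalized to initial values, and final tumor weight was recorded. Data are mean ± SEM.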

For data set [19], the target named is Macrophage colony-stimulating factor 1 receptor (Homo sapiens, UniProt P07333). As to conditions: BaF3.
Data set [20] concerns GISTT1. The experiment in a line: Anticancer activity against human GISTT1 cells xenografted in nu/nu mouse assessed as tumor growth inhibition administered daily via oral gavage measured 21 days post compound treatment.
Data set [21] is described as follows: Anticancer activity against human GISTT1 cells xenografted in nu/nu mouse assessed as tumor weight at 25 mg/kg, po administered daily via oral gavage measured 21 days post compound treatment (reference value: 2.86 g).
Data set [22] concerns the target T1, Mast/stem cell growth factor receptor Kit. As to conditions: GISTT1, 1 uM.
Data set [23] has the same target. The note with it: 1 uM.

Data on two compounds can be found in ChEMBL document CHEMBL3877303 (J Med Chem, 2017).

Activity calls are given as the source filed them. No cut-off for these calls is given here.

T1 sequence (P10721 whole entry, the tested form may be a part): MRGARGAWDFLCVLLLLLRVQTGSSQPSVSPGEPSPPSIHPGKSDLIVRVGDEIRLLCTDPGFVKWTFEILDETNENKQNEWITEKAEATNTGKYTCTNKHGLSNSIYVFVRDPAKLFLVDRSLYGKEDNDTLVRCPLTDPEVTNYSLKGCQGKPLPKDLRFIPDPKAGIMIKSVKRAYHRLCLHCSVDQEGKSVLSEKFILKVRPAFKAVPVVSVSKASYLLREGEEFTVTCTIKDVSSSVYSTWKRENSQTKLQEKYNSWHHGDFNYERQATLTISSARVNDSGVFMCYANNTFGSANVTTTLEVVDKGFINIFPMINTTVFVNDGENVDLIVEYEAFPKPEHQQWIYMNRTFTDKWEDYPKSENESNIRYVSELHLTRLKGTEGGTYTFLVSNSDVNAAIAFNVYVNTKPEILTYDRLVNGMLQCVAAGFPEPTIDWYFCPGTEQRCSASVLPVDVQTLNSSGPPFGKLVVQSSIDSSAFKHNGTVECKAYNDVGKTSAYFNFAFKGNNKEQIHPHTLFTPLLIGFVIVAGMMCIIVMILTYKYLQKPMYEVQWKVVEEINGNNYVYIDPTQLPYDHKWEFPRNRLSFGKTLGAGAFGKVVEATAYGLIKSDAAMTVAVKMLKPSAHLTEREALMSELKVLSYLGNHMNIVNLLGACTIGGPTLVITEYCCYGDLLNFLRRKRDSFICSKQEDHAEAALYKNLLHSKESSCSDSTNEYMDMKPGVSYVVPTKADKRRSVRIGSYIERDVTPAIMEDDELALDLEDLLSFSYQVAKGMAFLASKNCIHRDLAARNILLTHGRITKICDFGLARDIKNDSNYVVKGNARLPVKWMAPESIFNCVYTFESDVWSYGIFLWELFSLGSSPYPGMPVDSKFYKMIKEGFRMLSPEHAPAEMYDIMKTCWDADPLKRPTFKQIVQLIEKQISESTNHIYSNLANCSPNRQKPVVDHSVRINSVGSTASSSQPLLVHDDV
Chain of Macrophage colony-stimulating factor 1 receptor (P07333 whole entry): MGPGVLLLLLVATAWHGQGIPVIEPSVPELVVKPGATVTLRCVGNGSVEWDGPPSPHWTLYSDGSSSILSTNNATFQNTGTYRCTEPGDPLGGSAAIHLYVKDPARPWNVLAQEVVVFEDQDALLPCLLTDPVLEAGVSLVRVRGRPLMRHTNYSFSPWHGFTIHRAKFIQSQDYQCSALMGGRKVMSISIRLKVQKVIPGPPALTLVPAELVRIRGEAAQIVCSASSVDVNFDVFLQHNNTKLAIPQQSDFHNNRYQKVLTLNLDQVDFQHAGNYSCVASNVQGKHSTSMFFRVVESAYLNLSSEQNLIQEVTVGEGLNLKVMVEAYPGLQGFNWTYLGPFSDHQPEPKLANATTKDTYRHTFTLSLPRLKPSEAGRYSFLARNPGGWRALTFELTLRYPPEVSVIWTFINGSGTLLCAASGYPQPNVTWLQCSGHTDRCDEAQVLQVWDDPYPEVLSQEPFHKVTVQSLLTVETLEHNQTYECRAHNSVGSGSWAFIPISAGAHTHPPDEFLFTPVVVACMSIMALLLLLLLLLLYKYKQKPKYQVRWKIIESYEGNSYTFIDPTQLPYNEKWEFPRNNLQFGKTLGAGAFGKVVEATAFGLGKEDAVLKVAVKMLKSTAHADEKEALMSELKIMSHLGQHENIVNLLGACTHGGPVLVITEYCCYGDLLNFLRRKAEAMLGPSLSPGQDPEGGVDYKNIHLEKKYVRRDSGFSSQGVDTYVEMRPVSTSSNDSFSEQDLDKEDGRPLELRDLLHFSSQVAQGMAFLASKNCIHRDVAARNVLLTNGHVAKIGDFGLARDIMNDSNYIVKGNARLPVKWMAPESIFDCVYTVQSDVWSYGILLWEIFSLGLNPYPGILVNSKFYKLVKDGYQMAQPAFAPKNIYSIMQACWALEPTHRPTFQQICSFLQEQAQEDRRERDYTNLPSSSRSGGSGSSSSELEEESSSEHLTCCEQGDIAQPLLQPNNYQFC
Chain of Tyrosine-protein kinase Blk (P51451 whole entry, the tested form may be a part): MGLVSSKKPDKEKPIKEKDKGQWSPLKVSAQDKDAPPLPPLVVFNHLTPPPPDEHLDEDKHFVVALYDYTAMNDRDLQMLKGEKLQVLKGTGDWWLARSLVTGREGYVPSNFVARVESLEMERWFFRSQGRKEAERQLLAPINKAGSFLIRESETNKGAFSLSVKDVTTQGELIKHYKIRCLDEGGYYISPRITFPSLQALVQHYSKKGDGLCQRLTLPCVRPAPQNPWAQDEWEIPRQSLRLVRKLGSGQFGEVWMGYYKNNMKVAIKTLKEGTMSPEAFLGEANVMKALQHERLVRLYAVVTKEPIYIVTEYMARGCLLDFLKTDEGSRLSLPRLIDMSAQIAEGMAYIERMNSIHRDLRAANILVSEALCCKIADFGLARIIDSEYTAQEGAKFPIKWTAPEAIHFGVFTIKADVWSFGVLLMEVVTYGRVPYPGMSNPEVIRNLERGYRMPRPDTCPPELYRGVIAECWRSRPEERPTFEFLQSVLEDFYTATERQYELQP
Chain of Mast/stem cell growth factor receptor Kit (Homo sapiens), P10721 [V559D,V654A] (P10721 whole entry V559D/V654A, the tested form may be a part): as the sequence (P10721 whole entry, the tested form may be a part) above, with V559D, V654A counted along it
Chain of Mast/stem cell growth factor receptor Kit (Homo sapiens), P10721 [V559D,T670I] (P10721 whole entry V559D/T670I, the tested form may be a part): as the sequence (P10721 whole entry, the tested form may be a part) above, with V559D, T670I counted along it

In the case of `Cc1ccc(C(=O)N2CCC(Oc3cc(NC(=O)c4ccc(CN5CCN(C)CC5)c(C(F)(F)F)c4)ccc3C)CC2)cn1`, the IC50 in data set [1] is 75 nM; in data set [2], 81 nM. For the same compound, the GI50 in [3] worked out at 2870 nM; in [4] it was 1010 nM; in [19], 162 nM. The EC50 in data set [5] was below 100 nM. In addition, the inhibition result in data set [6], in data set [7], in data set [8], in [9], in [10] and in [11] was “Active” in each case. Further, the result in data set [12], in [13], in [14], in [15] and in [16] was Active. In data set [17], this compound displayed an AUC(0-inf) of 558 ng·h/mL. Also, the TGI result in data set [18] and in data set [20] was “Dose-dependent effect” in each case. Further, the Activity in data set [21] was 2.2 g.
With `Cc1ccc(NC(=O)c2ccc(CN3CCN(C)CC3)cc2)cc1Nc1nccc(-c2cccnc2)n1` [IMATINIB], the inhibition result in [22] and in data set [23] was “Active” each time.
